In ChEMBL document CHEMBL4130442, “Design, synthesis and structure-activity relationship studies of a focused library of pyrimidine moiety with anti-proliferative and anti-metastasis activities in triple negative breast cancer” (Eur J Med Chem, 2017):
Active and inactive are the calls of the source. The calls are words filed in the database; no cut-off is given here.

Experiments:
MDA-MB-231 [1] = assay: Effect on total Ras protein level in human MDA-MB-231 cells at 5 uM incubated for 24 hrs by Western blot relative to untreated control; conditions: mda-mb-231, 24 h
[2] = target: Dual specificity mitogen-activated protein kinase kinase; MEK1/2 (Homo sapiens) (UniProt P36507+Q02750); assay: Inhibition of MEK1/2 in human MDA-MB-231 cells assessed as MEK1/2 Ser217/221 phosphorylation level at 10 uM incubated for 24 hrs in presence of PDGFRbeta siRNA by Western blot relative to untreated control; type: cell-based
Sequence of Dual specificity mitogen-activated protein kinase kinase; MEK1/2 (Homo sapiens) (P36507 whole entry, looked up): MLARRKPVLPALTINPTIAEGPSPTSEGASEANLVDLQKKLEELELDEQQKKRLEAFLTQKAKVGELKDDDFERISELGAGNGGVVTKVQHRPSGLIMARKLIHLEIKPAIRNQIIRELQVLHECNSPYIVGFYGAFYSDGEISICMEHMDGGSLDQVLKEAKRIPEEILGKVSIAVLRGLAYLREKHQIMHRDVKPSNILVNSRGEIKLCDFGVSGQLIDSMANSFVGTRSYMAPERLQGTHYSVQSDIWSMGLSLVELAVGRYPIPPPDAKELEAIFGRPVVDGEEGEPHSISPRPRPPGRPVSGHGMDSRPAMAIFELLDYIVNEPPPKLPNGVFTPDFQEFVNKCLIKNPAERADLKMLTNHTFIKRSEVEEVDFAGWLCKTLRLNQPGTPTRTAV
Sequence of Dual specificity mitogen-activated protein kinase kinase; MEK1/2 (Homo sapiens) (Q02750 whole entry, looked up): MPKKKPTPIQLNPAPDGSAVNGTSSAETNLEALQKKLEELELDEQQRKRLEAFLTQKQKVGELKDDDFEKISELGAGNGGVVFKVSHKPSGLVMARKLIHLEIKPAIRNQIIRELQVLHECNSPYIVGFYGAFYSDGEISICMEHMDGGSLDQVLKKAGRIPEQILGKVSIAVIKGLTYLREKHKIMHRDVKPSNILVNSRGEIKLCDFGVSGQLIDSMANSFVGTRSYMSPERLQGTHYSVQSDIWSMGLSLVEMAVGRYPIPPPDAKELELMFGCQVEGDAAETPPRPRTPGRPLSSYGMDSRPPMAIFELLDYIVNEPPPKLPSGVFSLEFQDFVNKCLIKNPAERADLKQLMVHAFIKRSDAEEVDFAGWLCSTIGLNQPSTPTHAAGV

MDA-MB-231 [3] = assay: Effect on total Akt protein level in human MDA-MB-231 cells at 10 uM incubated for 24 hrs by Western blot relative to untreated control; type: ADME, cell-based; conditions: mda-mb-231, 24 h
Method in brief: (§1)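 MDA-MB-231 cells were exposed for 24 h. Adherent and floating cells were pooled and lysed for 1 h at 4 °C in 50 mM Hepes pH 7.4 with 1% Triton X-100, orthovanadate, NaF, EDTA, PMSF, aprotinin and leupeptin. After 12,000 rpm clearing, equal protein was run on 10-15% SDS-PAGE and blotted to PVDF. Detection used HRP-ECL, with β-actin as loading control and densitometric quantification.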

[4] = target: T1, Platelet-derived growth factor receptor beta (Homo sapiens, UniProt P09619); assay: Inhibition of PDGFRbeta in human MDA-MB-231 cells assessed as ULK Ser555 phosphorylation level at 10 uM incubated for 24 hrs by Western blot relative to untreated control; type: cell-based
T1 sequence (P09619 whole entry): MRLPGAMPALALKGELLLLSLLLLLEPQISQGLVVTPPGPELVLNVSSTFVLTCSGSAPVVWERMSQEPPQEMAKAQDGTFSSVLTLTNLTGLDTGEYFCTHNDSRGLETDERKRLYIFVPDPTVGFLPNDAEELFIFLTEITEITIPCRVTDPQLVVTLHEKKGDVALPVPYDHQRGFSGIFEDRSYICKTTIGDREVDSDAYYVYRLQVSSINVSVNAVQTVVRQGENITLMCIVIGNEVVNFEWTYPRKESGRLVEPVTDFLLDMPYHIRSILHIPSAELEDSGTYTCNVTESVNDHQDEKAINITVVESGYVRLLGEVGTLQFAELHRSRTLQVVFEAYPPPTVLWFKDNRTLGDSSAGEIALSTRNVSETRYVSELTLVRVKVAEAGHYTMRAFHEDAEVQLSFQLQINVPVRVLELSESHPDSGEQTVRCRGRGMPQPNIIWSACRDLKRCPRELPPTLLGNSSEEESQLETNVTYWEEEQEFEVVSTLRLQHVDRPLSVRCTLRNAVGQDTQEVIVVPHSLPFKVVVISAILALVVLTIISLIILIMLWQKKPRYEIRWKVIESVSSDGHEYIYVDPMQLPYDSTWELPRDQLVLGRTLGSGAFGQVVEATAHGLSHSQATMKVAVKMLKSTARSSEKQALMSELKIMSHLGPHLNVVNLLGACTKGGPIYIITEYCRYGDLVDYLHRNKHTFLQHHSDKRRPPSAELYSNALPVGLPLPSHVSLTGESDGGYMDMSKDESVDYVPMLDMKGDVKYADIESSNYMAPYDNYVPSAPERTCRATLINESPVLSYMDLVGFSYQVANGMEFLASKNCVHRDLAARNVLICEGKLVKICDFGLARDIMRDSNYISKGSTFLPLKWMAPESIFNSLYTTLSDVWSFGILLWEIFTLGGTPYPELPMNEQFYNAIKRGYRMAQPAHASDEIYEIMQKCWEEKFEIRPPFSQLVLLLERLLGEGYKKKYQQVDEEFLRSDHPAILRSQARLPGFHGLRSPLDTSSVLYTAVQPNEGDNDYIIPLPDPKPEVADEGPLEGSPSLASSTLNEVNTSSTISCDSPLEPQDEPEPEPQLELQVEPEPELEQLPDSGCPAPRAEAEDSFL
Method in brief: (§2)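 Cells were treated 24 h at several concentrations. Pooled adherent and floating cells were lysed in Hepes 50 mM pH 7.4 / 1% Triton X-100 buffer with vanadate, NaF, EDTA, PMSF, aprotinin and leupeptin. Equal protein was run on 10-15% SDS-PAGE and blotted to PVDF. PDGFR-β-AKT-ULK1 pathway phospho-proteins were probed and detected by ECL, with β-actin as loading control.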

[5] = target: T1, Platelet-derived growth factor receptor beta; assay: Inhibition of PDGFRbeta in human MDA-MB-231 cells assessed as ULK Ser317 phosphorylation level at 5 uM incubated for 24 hrs by Western blot relative to untreated control; type: cell-based
Method in brief: as §2

MDA-MB-231 [6] = assay: Effect on total PDGFRbeta protein level in human MDA-MB-231 cells at 10 uM incubated for 24 hrs by Western blot relative to untreated control; type: ADME, cell-based; conditions: mda-mb-231, 24 h
Method in brief: as §1

MDA-MB-231 [7] = assay: Activation of ERK in human MDA-MB-231 cells assessed as ERK Thr202/Tyr204 phosphorylation level at 2.5 to 10 uM incubated for 24 hrs by immunocytochemistry; type: cell-based
Method in brief: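 MDA-MB-231 cells (ATCC; DMEM, 10% FBS, 5% CO2) were treated, blocked in PBS with 1.5% goat serum, then given p-ERK antibody (1:200 in PBS with 1% BSA) overnight at 4 °C. TRITC-labelled secondary antibody followed for 1 h at room temperature. Nuclear fluorescence was read by microscopy.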

[8] = target: T1, Platelet-derived growth factor receptor beta; assay: Inhibition of PDGFRbeta in human MDA-MB-231 cells assessed as C-Raf Ser259 phosphorylation level at 10 uM incubated for 24 hrs in presence of PDGFRbeta siRNA by Western blot relative to untreated control; type: cell-based
MDA-MB-231 [9] = assay: Induction of apoptosis in human MDA-MB-231 cells assessed as change in cleaved caspase-3 protein level at 10 uM incubated for 24 hrs by Western blot method relative to untreated control; type: functional
Method in brief: as §1

[10] = target: T1, Platelet-derived growth factor receptor beta; assay: Inhibition of PDGFRbeta in human MDA-MB-231 cells assessed as Akt Ser473 phosphorylation level at 2.5 uM incubated for 24 hrs by Western blot relative to untreated control; type: cell-based
Method in brief: as §2

MDA-MB-231 [11] = assay: Effect on total Akt protein level in human MDA-MB-231 cells at 2.5 uM incubated for 24 hrs by Western blot relative to untreated control; type: ADME, cell-based; conditions: mda-mb-231, 24 h
Method in brief: as §1

[12] = target: Mitogen-activated protein kinase; ERK1/ERK2 (Homo sapiens) (UniProt P27361+P28482); assay: Inhibition of ERK1/2 in human MDA-MB-231 cells assessed as ERK1/2 Thr202/Tyr204 phosphorylation level at 5 uM incubated for 24 hrs in presence of PDGFRbeta siRNA by Western blot relative to untreated control; type: cell-based
Sequence of Mitogen-activated protein kinase; ERK1/ERK2 (Homo sapiens) (P27361 whole entry, looked up): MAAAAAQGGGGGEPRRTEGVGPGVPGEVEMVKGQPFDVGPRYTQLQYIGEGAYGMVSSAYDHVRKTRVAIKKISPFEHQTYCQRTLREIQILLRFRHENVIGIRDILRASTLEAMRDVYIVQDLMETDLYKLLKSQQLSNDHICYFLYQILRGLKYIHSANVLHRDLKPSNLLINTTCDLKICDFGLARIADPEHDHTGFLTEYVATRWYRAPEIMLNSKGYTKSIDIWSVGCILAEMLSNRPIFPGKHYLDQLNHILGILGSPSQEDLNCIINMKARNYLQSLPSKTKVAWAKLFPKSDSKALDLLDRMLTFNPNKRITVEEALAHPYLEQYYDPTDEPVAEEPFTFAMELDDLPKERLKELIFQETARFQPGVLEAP
Sequence of Mitogen-activated protein kinase; ERK1/ERK2 (Homo sapiens) (P28482 whole entry, looked up): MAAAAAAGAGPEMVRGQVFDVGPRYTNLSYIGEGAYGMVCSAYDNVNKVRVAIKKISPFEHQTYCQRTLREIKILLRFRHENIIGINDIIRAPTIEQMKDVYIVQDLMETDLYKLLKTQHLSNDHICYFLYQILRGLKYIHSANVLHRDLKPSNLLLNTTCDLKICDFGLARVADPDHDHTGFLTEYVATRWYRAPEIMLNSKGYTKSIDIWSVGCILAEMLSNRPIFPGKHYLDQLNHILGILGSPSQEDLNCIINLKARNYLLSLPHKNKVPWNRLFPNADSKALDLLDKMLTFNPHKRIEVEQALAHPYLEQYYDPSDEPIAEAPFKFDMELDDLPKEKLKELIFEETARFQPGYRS

[13] = target: T1, Platelet-derived growth factor receptor beta; assay: Inhibition of PDGFRbeta in human MDA-MB-231 cells assessed as Akt Ser473 phosphorylation level at 10 uM incubated for 24 hrs by Western blot relative to untreated control; type: cell-based
Method in brief: as §2

[14] = target: T1, Platelet-derived growth factor receptor beta; assay: Inhibition of PDGFRbeta in human MDA-MB-231 cells assessed as Akt Thr305 phosphorylation level at 2.5 uM incubated for 24 hrs in absence of PDGFRbeta siRNA by Western blot relative to untreated control; type: cell-based
Method in brief: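 Cells were transfected with control or PDGFR-β siRNA, then treated with 2.5 μM compound for 24 h. PDGFR-β-AKT-ULK1 pathway phospho-proteins were assessed by western blot: lysis in Hepes pH 7.4 / Triton buffer, 10-15% SDS-PAGE, PVDF, ECL detection, β-actin as loading control.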

MDA-MB-231 [15] = assay: Effect on total Akt protein level in human MDA-MB-231 cells at 2.5 uM incubated for 24 hrs in absence of PDGFRbeta siRNA by Western blot relative to untreated control; type: ADME, cell-based; conditions: mda-mb-231, 24 h
Method in brief: as §1

MDA-MB-231 [16] = assay: Effect on total PDGFRbeta protein level in human MDA-MB-231 cells at 5 uM incubated for 24 hrs by Western blot relative to untreated control; type: ADME, cell-based; conditions: mda-mb-231, 24 h
Method in brief: as §1

MDA-MB-231 [17] = assay: Effect on total Akt protein level in human MDA-MB-231 cells at 2.5 uM incubated for 24 hrs in presence of PDGFRbeta siRNA by Western blot relative to untreated control; type: ADME, cell-based; conditions: mda-mb-231, 24 h
Method in brief: as §1

MDA-MB-231 [18] = assay: Effect on total Ras protein level in human MDA-MB-231 cells at 2.5 uM incubated for 24 hrs in presence of PDGFRbeta siRNA by Western blot relative to untreated control; type: cell-based; conditions: mda-mb-231, 24 h
MDA-MB-231 [19] = assay: Effect on total ULK1 protein level in human MDA-MB-231 cells at 10 uM incubated for 24 hrs by Western blot relative to untreated control; type: ADME, cell-based; conditions: mda-mb-231, 24 h
Method in brief: as §1

Q: Which results are given for `COc1cccc(Nc2cc(N3CCN(C(=O)Nc4ccc(C(F)(F)F)cc4)CC3)ncn2)c1`?
A: fold change (FC) (MDA-MB-231 [1]): 1.35; fold change (FC) [2]: 1.01; fold change (FC) (MDA-MB-231 [3]): 0.76; fold change (FC) [4]: 5.6; fold change (FC) [5]: 2.1; fold change (FC) (MDA-MB-231 [6]): 0.55; Activity (MDA-MB-231 [7]): Active; fold change (FC) [8]: 0.95; fold change (FC) (MDA-MB-231 [9]): 0.32; fold change (FC) [10]: 0.45; fold change (FC) (MDA-MB-231 [11]): 0.89; fold change (FC) [12]: 1.86; fold change (FC) [13]: 0.18; fold change (FC) [14]: 0.05; fold change (FC) (MDA-MB-231 [15]): 0.62; fold change (FC) (MDA-MB-231 [16]): 1.1; fold change (FC) (MDA-MB-231 [17]): 0.63; fold change (FC) (MDA-MB-231 [18]): 1.2; fold change (FC) (MDA-MB-231 [19]): 0.99
